System: not listed separately
Assay: Cytotoxicity against rat RBL2H3 cells by MTT assay
Format: cell-based
Design: concentration or dose not given beside the values
Conditions: rbl-2h3
How it was run: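 RBL2H3 cells (α-MEM) or PC12 cells (D-MEM), both with 10% FBS, treated at a single dose in 0.1% DMSO; 0.1% DMSO control; 37 °C, 5% CO2. MTT (5 mg/mL) added 4 h before the end, then SDS/DMF lysis buffer (pH 7.2) for 6 h; absorbance read at 570 nm. Cytotoxicity % calculated from background-corrected OD versus control.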
`COC(=O)C(CC(C)C)NC(=O)[C@]12CC[C@@H](C)[C@H](C)[C@H]1C1=CC[C@@H]3[C@@]4(C)Cc5cnn(-c6ccccc6)c5C(C)(C)[C@@H]4CC[C@@]3(C)[C@]1(C)CC2` (some centres undefined) showed an Activity of 1.8%.
With `CCOC(=O)CNC(=O)[C@]12CC[C@@H](C)[C@H](C)[C@H]1C1=CC[C@@H]3[C@@]4(C)C=C(C#N)C(=O)C(C)(C)[C@@H]4CC[C@@]3(C)[C@]1(C)CC2` the Activity was 50.1%.
Work on `C[C@H]1[C@H](C)CC[C@]2(C(=O)O)CC[C@]3(C)C(=CC[C@@H]4[C@@]5(C)CC[C@H](O)C(C)(C)[C@@H]5CC[C@]43C)[C@H]12` [URSOLIC ACID] yielded an Activity of 10%.
With `COC(=O)C(Cc1ccccc1)NC(=O)[C@]12CC[C@@H](C)[C@H](C)[C@H]1C1=CC[C@@H]3[C@@]4(C)Cc5cnoc5C(C)(C)[C@@H]4CC[C@@]3(C)[C@]1(C)CC2` (some centres undefined) the Activity was 0.8%.
With `CC(=O)O[C@H]1CC[C@]2(C)[C@H]3CC=C4[C@@H]5[C@@H](C)[C@H](C)CC[C@]5(C(=O)O)CC[C@@]4(C)[C@]3(C)CC[C@H]2C1(C)C` [O-ACETYLURSOLIC ACID] the Activity was 4.1%.
Compound `COC(=O)C(CC(C)C)NC(=O)[C@]12CC[C@@H](C)[C@H](C)[C@H]1C1=CC[C@@H]3[C@@]4(C)CCC(=O)C(C)(C)[C@@H]4CC[C@@]3(C)[C@]1(C)CC2` (some centres undefined) has an Activity of 2.6%.
`CCOC(=O)CNC(=O)[C@]12CC[C@@H](C)[C@H](C)[C@H]1C1=CC[C@@H]3[C@@]4(C)Cc5cnn(-c6ccc(F)cc6)c5C(C)(C)[C@@H]4CC[C@@]3(C)[C@]1(C)CC2` showed an Activity of 15.8%.
Compound `CCOC(=O)CNC(=O)[C@]12CC[C@@H](C)[C@H](C)[C@H]1C1=CC[C@@H]3[C@@]4(C)Cc5cnoc5C(C)(C)[C@@H]4CC[C@@]3(C)[C@]1(C)CC2` has an Activity of 11.1%.

Target: T1, Tryptophan 5-hydroxylase 1 (Rattus norvegicus, UniProt P09810)
T1 sequence (P09810 whole entry): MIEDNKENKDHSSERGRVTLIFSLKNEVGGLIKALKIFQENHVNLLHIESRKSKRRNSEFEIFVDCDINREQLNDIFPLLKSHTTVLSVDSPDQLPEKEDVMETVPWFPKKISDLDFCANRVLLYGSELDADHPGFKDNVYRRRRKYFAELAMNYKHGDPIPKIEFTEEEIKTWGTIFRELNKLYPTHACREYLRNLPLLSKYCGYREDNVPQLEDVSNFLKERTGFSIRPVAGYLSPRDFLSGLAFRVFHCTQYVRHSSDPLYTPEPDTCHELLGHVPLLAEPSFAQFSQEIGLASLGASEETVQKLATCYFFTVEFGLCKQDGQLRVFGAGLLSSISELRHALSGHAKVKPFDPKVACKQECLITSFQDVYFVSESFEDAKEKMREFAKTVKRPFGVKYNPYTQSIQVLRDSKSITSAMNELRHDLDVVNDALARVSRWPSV
Conditions: not given
Work on `Nc1nc(OC(c2ccc(-c3cccc(F)c3)cc2)C(F)(F)F)cc(-c2ccc(C[C@H](N)C(=O)O)cc2)n1` (some centres undefined) yielded an IC50 of 0.4 µM.

— ChEMBL document CHEMBL3286111, “Tryptophan hydroxylase 1 (Tph-1)-targeted bone anabolic agents for osteoporosis” (J Med Chem, 2014)
